# The source made the active and inactive calls. The calls are words filed in the database; no cut-off is given here.
# Tests used:
# SW-620 = experiment: Cytotoxicity against human SW620 cells after 72 hrs by MTT assay; type: functional, cell-based; settings: SW-620, 72 h
# Procedure, shortened: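 MTT assay: 3000 cells/well seeded, compound added next day, each concentration in quadruplicate, 72 h at 37 °C; medium replaced with 20 µg MTT/well for 4 h, formazan dissolved in DMSO, OD 545 nm. […] Fibroblasts: normal skin fibroblasts from donor, DMEM/10% FBS, used at 32 and 36 population doublings.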
# [1] = Therapeutic index, ratio IC50 for human HeLa cells to IC50 for normal human fibroblasts; type: cell-based; settings: HeLa cells versus normal human fibroblasts, read-out: Ratio IC50
# Procedure, shortened: (§1)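 IC50 values came from an MTT assay. Cells were seeded at 3000 per well and dosed the next day, with each concentration in quadruplicate. After 72 h at 37 °C, MTT (20 µg/well) was added for 4 h; formazan was dissolved in DMSO and read at 545 nm. Each experiment was done three times. Normal skin fibroblasts were used at 32 and 36 population doublings. T.I. = tumor-cell IC50 / fibroblast IC50.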
# [2] = Therapeutic index, ratio IC50 for human SW620 cells to IC50 for normal human fibroblasts; type: cell-based, SW-620; settings: SW620 cells versus normal human fibroblasts, read-out: Ratio IC50; procedure, shortened: as §1
# HeLa [3] = experiment: Cell cycle arrest in human HeLa cells assessed as accumulation at G0/G1 phase at 21 uM after 24 hrs by propidium iodide staining -based flow cytometry (reference value: 60.6 %); type: functional
# Procedure, shortened: (§2)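 HeLa seeded at 100 000 cells/well, treated next day with 0.78, 7 or 21 µM for 24, 48 or 72 h. Adherent plus floating cells collected, PBS-washed, fixed overnight in 70% ethanol at −20 °C, RNase A 30 µg/ml 1 h RT, propidium iodide 16.7 µg/ml 30 min dark; DNA content by flow cytometry, phase percentages including subG1 reported.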
# HeLa [4] = experiment: Cell cycle arrest in human HeLa cells assessed as accumulation at S phase at 0.78 uM after 24 hrs by propidium iodide staining -based flow cytometry (reference value: 27.7 %); type: functional; procedure, shortened: as §2
# HeLa [5] = experiment: Cell cycle arrest in human HeLa cells assessed as accumulation at G2/M phase at 0.78 uM after 24 hrs by propidium iodide staining -based flow cytometry (reference value: 11.7 %); type: functional; procedure, shortened: as §2
# HeLa [6] = experiment: Cell cycle arrest in human HeLa cells assessed as accumulation at G2/M phase at 21 uM after 24 hrs by propidium iodide staining -based flow cytometry (reference value: 11.7 %); type: functional; procedure, shortened: as §2
# HeLa [7] = experiment: Cell cycle arrest in human HeLa cells assessed as accumulation at G2/M phase at 7 uM after 48 hrs by propidium iodide staining -based flow cytometry (reference value: 9.9 %); type: functional; procedure, shortened: as §2
# HeLa [8] = experiment: Cell cycle arrest in human HeLa cells assessed as accumulation at G2/M phase at 21 uM after 48 hrs by propidium iodide staining -based flow cytometry (reference value: 9.9 %); type: functional; procedure, shortened: as §2
# HeLa [9] = experiment: Cell cycle arrest in human HeLa cells assessed as accumulation at subG1 phase at 7 uM after 48 hrs by propidium iodide staining -based flow cytometry (reference value: 8.5 %); type: functional; procedure, shortened: as §2
# HeLa [10] = experiment: Cell cycle arrest in human HeLa cells assessed as accumulation at subG1 phase at 0.78 uM after 72 hrs by propidium iodide staining -based flow cytometry (reference value: 7.2 %); type: functional; procedure, shortened: as §2
# HeLa [11] = experiment: Induction of CHOP expression in human HeLa cells at 7 uM after 16 to 48 hrs by Western blot analysis; type: functional, cell-based
# Procedure, shortened: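 Log-phase HeLa exposed to a concentration series for 48 h, or to 7 µM over a time course. Extracts resolved on 10% SDS gels, blotted to nitrocellulose, blocked 5% milk; anti-CHOP 1:1000 in 5% BSA overnight at 4 °C, HRP secondary 1:5000 2 h RT, ECL detection; ERK2 reprobe as loading control.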
# HeLa [12] = experiment: Induction of Grp78 expression in human HeLa cells at 7 uM after 16 to 48 hrs by Western blot analysis; type: functional, cell-based
# Procedure, shortened: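 Logarithmically growing HeLa cells were exposed to varying concentrations for 48 h, or to 7 µM for varying times. Cell extracts were run on 10% SDS gels and transferred to nitrocellulose. Membranes were blocked in 5% milk and probed with anti-Grp78 (1:1000, overnight, 4 °C), then an HRP secondary (1:5000, 2 h, RT). Detection was by ECL, with ERK2 reprobing as the loading control.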
# HeLa [13] = experiment: Induction of apoptotis in human HeLa cells assessed as cleavage of apoptotic protein PARP at 7 uM after 48 hrs by Western blot analysis; type: functional, cell-based
# Procedure, shortened: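 HeLa cells were treated for 48 h at 7 µM and analysed by Western blot (10% SDS gels, nitrocellulose, HRP secondary, ECL, ERK2 loading control) for cleavage of apoptotic proteins. Antibodies: anti-PARP 1:4000; anti-caspase-3 and anti-caspase-8 1:1000; rabbit polyclonal anti-caspase-9 1:1000.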
# HeLa [14] = experiment: Cell cycle arrest in human HeLa cells assessed as accumulation at subG1 phase after 24 to 72 hrs by propidium iodide staining -based flow cytometry; type: functional; procedure, shortened: as §2
structure (smiles),measurement,setting,value
CC(=O)N(/N=N/c1ccc([N+](=O)[O-])cc1Cl)c1ccc([N+](=O)[O-])cc1Cl,IC50,SW-620,450 nM
same,selectivity ratio,[1],0.045
same,selectivity ratio,[2],0.032
same,Activity,HeLa [3],69.3%
same,Activity,HeLa [4],15.1%
same,Activity,HeLa [5],10.5%
same,Activity,HeLa [6],10.5%
same,Activity,HeLa [7],9.6%
same,Activity,HeLa [8],11.9%
same,Activity,HeLa [9],23.8%
same,Activity,HeLa [10],17.6%
same,Activity,HeLa [11],Active
same,Activity,HeLa [12],Active
same,Activity,HeLa [13],Active
same,Activity,HeLa [14],Dose-dependent effect

# Source: ChEMBL document CHEMBL1806465, “Synthesis and biological evaluation of 4-nitro-substituted 1,3-diaryltriazenes as a novel class of potent antitumor agents” (Eur J Med Chem, 2011)
